In ChEMBL document CHEMBL4689842, “EUbOPEN Chemogenomics Library wave 1” (2021):

Tested on: Fibroblast
Experiment: Multiplex assay against human fibroblast
Assay type: toxicity, cell-based
Procedure, shortened: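 Live cells were stained at seeding with Hoechst33342, BioTracker Green Microtubule Cytoskeleton Dye, MitoTracker Red and Annexin V Alexa Fluor 680, then imaged on a CQ1 microscope at 37°C and 5% CO2 after compound addition. CellPathfinder machine-learning gating split cells into Hoechst high-intensity objects or normal cells. Normal cells were split into healthy, pyknosed or fragmented nuclei, and pyknosed cells into mitotic or apoptotic. Tubulin, mitochondrial-mass and membrane-permeability phenotypes are per cents of healthy-nucleus cells.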

[1] = 12 h, 1 µM, compound concentration 1 uM, replicate 1
[2] = 12 h, 1 µM, compound concentration 1 uM, replicate 2
[3] = 12 h, 10 µM, compound concentration 10 uM, replicate 1
[4] = 12 h, 10 µM, compound concentration 10 uM, replicate 2
[5] = 24 h, 1 µM, compound concentration 1 uM, replicate 1
[6] = 24 h, 1 µM, compound concentration 1 uM, replicate 2
[7] = 24 h, 10 µM, compound concentration 10 uM, replicate 1
[8] = 24 h, 10 µM, compound concentration 10 uM, replicate 2
[9] = 48 h, 1 µM, compound concentration 1 uM, replicate 1
[10] = 48 h, 1 µM, compound concentration 1 uM, replicate 2
[11] = 48 h, 10 µM, compound concentration 10 uM, replicate 1
[12] = 48 h, 10 µM, compound concentration 10 uM, replicate 2

Cc1cc(C)c(S(=O)(=O)N(Cc2ccc(-c3cccc(S(C)(=O)=O)c3)cc2)Cc2ccc(C(F)(F)F)o2)c(C)c1
Population Apoptotic (%) [1]: 68%
Population Fragmented Nuclei (%) [1]: 20%
Population Healthy Nuclei (%) [1]: 45%
Population Hoechst High Intensity Objects (%) [1]: 8%
Population Membrane Permeable-Phenotype (%) [1]: 19%
Population Mitochondria Different-Phenotype (%) [1]: 8%
Population Mitotic Cells (%) [1]: 32%
Population Normal (%) [1]: 91%
Population Pyknosed Nuclei (%) [1]: 34%
Population Tubulin-Different-Phenotype (%) [1]: 55%
Total Cell Count [1]: 161
Population Apoptotic (%) [2]: 66%
Population Fragmented Nuclei (%) [2]: 15%
Population Healthy Nuclei (%) [2]: 80%
Population Hoechst High Intensity Objects (%) [2]: 6%
Population Membrane Permeable-Phenotype (%) [2]: 3%
Population Mitochondria Different-Phenotype (%) [2]: 21%
Population Mitotic Cells (%) [2]: 33%
Population Normal (%) [2]: 93%
Population Pyknosed Nuclei (%) [2]: 3%
Population Tubulin-Different-Phenotype (%) [2]: 27%
Total Cell Count [2]: 72
Population Apoptotic (%) [3]: 51%
Population Fragmented Nuclei (%) [3]: 40%
Population Healthy Nuclei (%) [3]: 27%
Population Hoechst High Intensity Objects (%) [3]: 45%
Population Membrane Permeable-Phenotype (%) [3]: 25%
Population Mitochondria Different-Phenotype (%) [3]: 7%
Population Mitotic Cells (%) [3]: 48%
Population Normal (%) [3]: 54%
Population Pyknosed Nuclei (%) [3]: 31%
Population Tubulin-Different-Phenotype (%) [3]: 74%
Total Cell Count [3]: 179
Population Apoptotic (%) [4]: 0%
Population Fragmented Nuclei (%) [4]: 14%
Population Healthy Nuclei (%) [4]: 77%
Population Hoechst High Intensity Objects (%) [4]: 22%
Population Membrane Permeable-Phenotype (%) [4]: 3%
Population Mitochondria Different-Phenotype (%) [4]: 3%
Population Mitotic Cells (%) [4]: 100%
Population Normal (%) [4]: 77%
Population Pyknosed Nuclei (%) [4]: 8%
Population Tubulin-Different-Phenotype (%) [4]: 11%
Total Cell Count [4]: 81
Population Apoptotic (%) [5]: 45%
Population Fragmented Nuclei (%) [5]: 21%
Population Healthy Nuclei (%) [5]: 64%
Population Hoechst High Intensity Objects (%) [5]: 9%
Population Membrane Permeable-Phenotype (%) [5]: 25%
Population Mitochondria Different-Phenotype (%) [5]: 6%
Population Mitotic Cells (%) [5]: 54%
Population Normal (%) [5]: 90%
Population Pyknosed Nuclei (%) [5]: 14%
Population Tubulin-Different-Phenotype (%) [5]: 58%
Total Cell Count [5]: 171
Population Apoptotic (%) [6]: 0%
Population Fragmented Nuclei (%) [6]: 14%
Population Healthy Nuclei (%) [6]: 80%
Population Hoechst High Intensity Objects (%) [6]: 1%
Population Membrane Permeable-Phenotype (%) [6]: 5%
Population Mitochondria Different-Phenotype (%) [6]: 18%
Population Mitotic Cells (%) [6]: 100%
Population Normal (%) [6]: 98%
Population Pyknosed Nuclei (%) [6]: 5%
Population Tubulin-Different-Phenotype (%) [6]: 32%
Total Cell Count [6]: 86
Population Apoptotic (%) [7]: 77%
Population Fragmented Nuclei (%) [7]: 34%
Population Healthy Nuclei (%) [7]: 46%
Population Hoechst High Intensity Objects (%) [7]: 42%
Population Membrane Permeable-Phenotype (%) [7]: 31%
Population Mitochondria Different-Phenotype (%) [7]: 18%
Population Mitotic Cells (%) [7]: 22%
Population Normal (%) [7]: 57%
Population Pyknosed Nuclei (%) [7]: 18%
Population Tubulin-Different-Phenotype (%) [7]: 72%
Total Cell Count [7]: 166
Population Apoptotic (%) [8]: 14%
Population Fragmented Nuclei (%) [8]: 15%
Population Healthy Nuclei (%) [8]: 71%
Population Hoechst High Intensity Objects (%) [8]: 10%
Population Membrane Permeable-Phenotype (%) [8]: 5%
Population Mitochondria Different-Phenotype (%) [8]: 10%
Population Mitotic Cells (%) [8]: 85%
Population Normal (%) [8]: 89%
Population Pyknosed Nuclei (%) [8]: 13%
Population Tubulin-Different-Phenotype (%) [8]: 15%
Total Cell Count [8]: 109
Population Apoptotic (%) [9]: 72%
Population Fragmented Nuclei (%) [9]: 30%
Population Healthy Nuclei (%) [9]: 58%
Population Hoechst High Intensity Objects (%) [9]: 8%
Population Membrane Permeable-Phenotype (%) [9]: 16%
Population Mitotic Cells (%) [9]: 27%
Population Normal (%) [9]: 91%
Population Pyknosed Nuclei (%) [9]: 11%
Population Tubulin-Different-Phenotype (%) [9]: 40%
Total Cell Count [9]: 178
Population Apoptotic (%) [10]: 66%
Population Fragmented Nuclei (%) [10]: 17%
Population Healthy Nuclei (%) [10]: 79%
Population Hoechst High Intensity Objects (%) [10]: 10%
Population Membrane Permeable-Phenotype (%) [10]: 18%
Population Mitochondria Different-Phenotype (%) [10]: 2%
Population Mitotic Cells (%) [10]: 33%
Population Normal (%) [10]: 89%
Population Pyknosed Nuclei (%) [10]: 2%
Population Tubulin-Different-Phenotype (%) [10]: 32%
Total Cell Count [10]: 114
Population Apoptotic (%) [11]: 100%
Population Fragmented Nuclei (%) [11]: 47%
Population Healthy Nuclei (%) [11]: 49%
Population Hoechst High Intensity Objects (%) [11]: 40%
Population Membrane Permeable-Phenotype (%) [11]: 45%
Population Mitochondria Different-Phenotype (%) [11]: 3%
Population Mitotic Cells (%) [11]: 0%
Population Normal (%) [11]: 59%
Population Pyknosed Nuclei (%) [11]: 2%
Population Tubulin-Different-Phenotype (%) [11]: 63%
Total Cell Count [11]: 192
Population Fragmented Nuclei (%) [12]: 21%
Population Healthy Nuclei (%) [12]: 77%
Population Hoechst High Intensity Objects (%) [12]: 12%
Population Membrane Permeable-Phenotype (%) [12]: 5%
Population Normal (%) [12]: 87%
Population Pyknosed Nuclei (%) [12]: 1%
Population Tubulin-Different-Phenotype (%) [12]: 22%
Total Cell Count [12]: 86

CCOc1cc2ncc(C#N)c(Nc3ccc(OCc4ccccn4)c(Cl)c3)c2cc1NC(=O)/C=C/CN(C)C [NERATINIB]
Population Apoptotic (%) [1]: 55%
Population Fragmented Nuclei (%) [1]: 21%
Population Healthy Nuclei (%) [1]: 37%
Population Hoechst High Intensity Objects (%) [1]: 14%
Population Membrane Permeable-Phenotype (%) [1]: 25%
Population Mitochondria Different-Phenotype (%) [1]: 13%
Population Mitotic Cells (%) [1]: 44%
Population Normal (%) [1]: 85%
Population Pyknosed Nuclei (%) [1]: 41%
Population Tubulin-Different-Phenotype (%) [1]: 58%
Total Cell Count [1]: 134
Population Apoptotic (%) [2]: 11%
Population Fragmented Nuclei (%) [2]: 9%
Population Healthy Nuclei (%) [2]: 82%
Population Hoechst High Intensity Objects (%) [2]: 8%
Population Membrane Permeable-Phenotype (%) [2]: 4%
Population Mitochondria Different-Phenotype (%) [2]: 18%
Population Mitotic Cells (%) [2]: 88%
Population Normal (%) [2]: 91%
Population Pyknosed Nuclei (%) [2]: 9%
Population Tubulin-Different-Phenotype (%) [2]: 15%
Total Cell Count [2]: 64
Population Apoptotic (%) [3]: 45%
Population Fragmented Nuclei (%) [3]: 25%
Population Healthy Nuclei (%) [3]: 44%
Population Hoechst High Intensity Objects (%) [3]: 34%
Population Membrane Permeable-Phenotype (%) [3]: 7%
Population Mitochondria Different-Phenotype (%) [3]: 1%
Population Mitotic Cells (%) [3]: 54%
Population Normal (%) [3]: 65%
Population Pyknosed Nuclei (%) [3]: 30%
Population Tubulin-Different-Phenotype (%) [3]: 13%
Total Cell Count [3]: 621
Population Apoptotic (%) [4]: 12%
Population Fragmented Nuclei (%) [4]: 35%
Population Healthy Nuclei (%) [4]: 50%
Population Hoechst High Intensity Objects (%) [4]: 27%
Population Mitochondria Different-Phenotype (%) [4]: 16%
Population Mitotic Cells (%) [4]: 87%
Population Normal (%) [4]: 72%
Population Pyknosed Nuclei (%) [4]: 13%
Population Tubulin-Different-Phenotype (%) [4]: 42%
Total Cell Count [4]: 109
Population Apoptotic (%) [5]: 64%
Population Fragmented Nuclei (%) [5]: 21%
Population Healthy Nuclei (%) [5]: 40%
Population Hoechst High Intensity Objects (%) [5]: 18%
Population Membrane Permeable-Phenotype (%) [5]: 32%
Population Mitochondria Different-Phenotype (%) [5]: 11%
Population Mitotic Cells (%) [5]: 35%
Population Normal (%) [5]: 81%
Population Pyknosed Nuclei (%) [5]: 37%
Population Tubulin-Different-Phenotype (%) [5]: 53%
Total Cell Count [5]: 129
Population Apoptotic (%) [6]: 23%
Population Fragmented Nuclei (%) [6]: 9%
Population Healthy Nuclei (%) [6]: 76%
Population Hoechst High Intensity Objects (%) [6]: 5%
Population Membrane Permeable-Phenotype (%) [6]: 5%
Population Mitochondria Different-Phenotype (%) [6]: 6%
Population Mitotic Cells (%) [6]: 76%
Population Normal (%) [6]: 94%
Population Pyknosed Nuclei (%) [6]: 14%
Population Tubulin-Different-Phenotype (%) [6]: 11%
Total Cell Count [6]: 73
Population Apoptotic (%) [7]: 52%
Population Fragmented Nuclei (%) [7]: 25%
Population Healthy Nuclei (%) [7]: 48%
Population Hoechst High Intensity Objects (%) [7]: 39%
Population Membrane Permeable-Phenotype (%) [7]: 3%
Population Mitochondria Different-Phenotype (%) [7]: 3%
Population Mitotic Cells (%) [7]: 47%
Population Normal (%) [7]: 60%
Population Pyknosed Nuclei (%) [7]: 26%
Population Tubulin-Different-Phenotype (%) [7]: 15%
Total Cell Count [7]: 651
Population Apoptotic (%) [8]: 12%
Population Fragmented Nuclei (%) [8]: 36%
Population Healthy Nuclei (%) [8]: 49%
Population Hoechst High Intensity Objects (%) [8]: 26%
Population Membrane Permeable-Phenotype (%) [8]: 10%
Population Mitochondria Different-Phenotype (%) [8]: 14%
Population Mitotic Cells (%) [8]: 87%
Population Normal (%) [8]: 73%
Population Pyknosed Nuclei (%) [8]: 14%
Population Tubulin-Different-Phenotype (%) [8]: 34%
Total Cell Count [8]: 124
Population Apoptotic (%) [9]: 61%
Population Fragmented Nuclei (%) [9]: 36%
Population Healthy Nuclei (%) [9]: 45%
Population Hoechst High Intensity Objects (%) [9]: 18%
Population Membrane Permeable-Phenotype (%) [9]: 26%
Population Mitochondria Different-Phenotype (%) [9]: 6%
Population Mitotic Cells (%) [9]: 38%
Population Normal (%) [9]: 81%
Population Pyknosed Nuclei (%) [9]: 18%
Population Tubulin-Different-Phenotype (%) [9]: 51%
Total Cell Count [9]: 122
Population Apoptotic (%) [10]: 33%
Population Fragmented Nuclei (%) [10]: 20%
Population Healthy Nuclei (%) [10]: 76%
Population Hoechst High Intensity Objects (%) [10]: 12%
Population Membrane Permeable-Phenotype (%) [10]: 9%
Population Mitochondria Different-Phenotype (%) [10]: 4%
Population Mitotic Cells (%) [10]: 66%
Population Normal (%) [10]: 87%
Population Pyknosed Nuclei (%) [10]: 2%
Population Tubulin-Different-Phenotype (%) [10]: 14%
Total Cell Count [10]: 123
Population Apoptotic (%) [11]: 55%
Population Fragmented Nuclei (%) [11]: 28%
Population Healthy Nuclei (%) [11]: 42%
Population Hoechst High Intensity Objects (%) [11]: 42%
Population Membrane Permeable-Phenotype (%) [11]: 5%
Population Mitochondria Different-Phenotype (%) [11]: 4%
Population Mitotic Cells (%) [11]: 44%
Population Normal (%) [11]: 57%
Population Pyknosed Nuclei (%) [11]: 28%
Population Tubulin-Different-Phenotype (%) [11]: 11%
Total Cell Count [11]: 626
Population Apoptotic (%) [12]: 62%
Population Fragmented Nuclei (%) [12]: 24%
Population Healthy Nuclei (%) [12]: 56%
Population Hoechst High Intensity Objects (%) [12]: 48%
Population Membrane Permeable-Phenotype (%) [12]: 2%
Population Mitochondria Different-Phenotype (%) [12]: 1%
Population Mitotic Cells (%) [12]: 37%
Population Normal (%) [12]: 51%
Population Pyknosed Nuclei (%) [12]: 19%
Population Tubulin-Different-Phenotype (%) [12]: 18%
Total Cell Count [12]: 814
